For series [1], the target named is T1, Epidermal growth factor receptor (Homo sapiens, UniProt P00533). Nature of the series: Inhibition of recombinant human GST-tagged wild type EGFR ( 668 to 1210 residues) cytoplasmic domain expressed in baculovirus expression system preincubated for 20 mins followed by addition of [33P]-ATP measured after 2 hrs by filter-binding method.
Series [2] addresses T2, Epidermal growth factor receptor (Homo sapiens, UniProt P00533, L858R). Briefly: Inhibition of recombinant human GST-tagged EGFR L858R mutant cytoplasmic domain expressed in baculovirus expression system preincubated for 20 mins followed by addition of [33P]-ATP measured after 2 hrs by filter-binding method.
Series [3] deals with T3, Epidermal growth factor receptor (Homo sapiens, UniProt P00533, L858R/T790M). Nature of the series: (§1) Inhibition of recombinant human GST-tagged EGFR L858R/T790M double mutant cytoplasmic domain expressed in baculovirus expression system preincubated for 20 mins followed by addition of [33P]-ATP measured after 2 hrs by filter-binding method.
The target of series [4] is Epidermal growth factor receptor (Homo sapiens, UniProt P00533, T790M/L858R). The series is described as §1.
Series [5] concerns the target Epidermal growth factor receptor (Homo sapiens, UniProt P00533, T790M/C797S/L858R). Nature of the series: (§2) Inhibition of recombinant human N-terminally GST-tagged EGFR L858R/T790M/C797S triple mutant expressed in baculovirus in Sf9 insect cells preincubated for 20 mins followed by addition of [33P]-ATP measured after 2 hrs by filter-binding method.
Series [6] addresses Epidermal growth factor receptor (Homo sapiens, UniProt P00533, C797S/L858R/T790M). The description is as §2.
Series [7] addresses T1, Epidermal growth factor receptor. Nature of the series: Inhibition of wild-type EGFR (unknown origin).
In series [8] the target is T2, Epidermal growth factor receptor. Nature of the series: Inhibition of EGFR L858R mutant (unknown origin).
For series [9], the target named is T3, Epidermal growth factor receptor. Nature of the series: Inhibition of EGFR L858R/T790M double mutant (unknown origin).
Series [10] relates to Epidermal growth factor receptor (Homo sapiens), P00533 [L858R,T790M,C797S]. Nature of the series: Potency index, ratio of osimertinib IC50 to compound IC50 for recombinant human N-terminally GST-tagged EGFR L858R/T790M/C797S triple mutant expressed in baculovirus in Sf9 insect cells.
Series [11] can be described thus: Solubility of the compound at pH 7.5 by UV-HPLC analysis. As to conditions: buffer; call rule not given here. It counts as physicochemical. In short, it runs like this:
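Solubility measured in the kinase assay buffer (pH 7.5); concentration determined by HPLC with UV detection.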

Series [12] deals with Mitogen-activated protein kinase 14 (Homo sapiens, UniProt Q16539). Nature of the series: Inhibition of p38alpha MAPK (unknown origin) assessed as decrease in ATF2 phosphorylation at Thr69/71 at 1 uM after 1 hr by ELISA.
The species named for series [13] is Homo sapiens. Nature of the series: Selectivity ratio of IC50 for EGFR L858R/T790M double mutant (unknown origin) to IC50 for wild-type EGFR (unknown origin).

The values that follow come from ChEMBL document CHEMBL4049460, “Trisubstituted Imidazoles with a Rigidized Hinge Binding Motif Act As Single Digit nM Inhibitors of Clinically Relevant EGFR L858R/T790M and L858R/T790M/C797S Mutants: An Example of Target Hopping” (J Med Chem, 2017).

Converted amounts (≈) assume the structure as drawn. A value given as a limit tells only on which side of the number the result lay.

Mitogen-activated protein kinase 14, sequence (Q16539 whole entry): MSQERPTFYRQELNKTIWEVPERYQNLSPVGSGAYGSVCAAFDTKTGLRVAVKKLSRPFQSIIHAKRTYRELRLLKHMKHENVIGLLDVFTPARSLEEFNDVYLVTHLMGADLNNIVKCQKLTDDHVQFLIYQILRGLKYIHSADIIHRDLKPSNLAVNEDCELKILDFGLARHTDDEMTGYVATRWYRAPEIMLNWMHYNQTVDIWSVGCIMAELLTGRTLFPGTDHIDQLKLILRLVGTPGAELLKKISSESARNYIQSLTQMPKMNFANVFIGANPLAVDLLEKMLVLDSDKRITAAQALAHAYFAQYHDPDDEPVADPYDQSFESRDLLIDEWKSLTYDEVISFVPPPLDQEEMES

Turning to `C=CC(=O)NCc1cccc(-c2nc(C3CC3)c(-c3ccnc4[nH]c(-c5ccccc5)cc34)[nH]2)c1`, the figures for the half-inhibitory concentration (IC50) in series [1] (read-out: IC50), in series [2] (read-out: IC50) and in series [3] were 4050 nM, 3920 nM and 11300 nM, respectively.
With `Fc1ccc(-c2nc(-c3ccccc3)[nH]c2-c2ccnc3[nH]ccc23)cc1`, the IC50 was 712 nM in series [1] (read-out: IC50), 631 nM in [2] (read-out: IC50), “Not Active” in series [4] and “Not Active” in series [5].
As to `C=CC(=O)NCc1cccc(-c2cc3c(-c4[nH]c(-c5ccccc5)nc4-c4ccc(F)cc4)ccnc3[nH]2)c1`, the IC50 in series [1] (read-out: IC50) was determined as 33.2 nM; in series [2] (read-out: IC50), 34.2 nM; in series [3], 683 nM.
Take `NCc1cccc(-c2nc(-c3ccc(F)cc3)c(-c3ccnc4[nH]c(-c5ccccc5)cc34)[nH]2)c1`: the 50% inhibitory concentration (IC50) was 336 nM in series [6], under 0.5 nM in series [7], under 0.5 nM in series [8] and 160 nM in series [9].
In the case of `C=CC(=O)NCc1cccc(-c2cc3cccnc3[nH]2)c1`, the IC50 result in series [1], in series [2], in series [4] and in series [5] was “Not Active” each time.
On to `OCCc1nc(-c2ccc(F)cc2)c(-c2ccnc3[nH]c(-c4ccccc4)cc23)[nH]1`, for which the 50% inhibitory concentration (IC50) is under 0.3 nM in series [1] (read-out: IC50); under 0.3 nM in series [2] (read-out: IC50); 12.5 nM in series [3]; 7.64 nM in series [6]; 4 nM in series [12]. The Ratio IC50 in series [10] came to 35. The solubility in [11] (read-out: solubility) was found to be 7 µg/mL (≈ 17.6 µM).
As for `Fc1ccc(-c2[nH]c(-c3ccccc3)nc2-c2ccnc3[nH]c(-c4ccccc4)cc23)cc1`, the half-inhibitory concentration (IC50) in series [1] (read-out: IC50) was 215 nM; in series [2] (read-out: IC50), 102 nM; in series [3], 1450 nM; in series [6], 1430 nM.
As to `C=CC(=O)Nc1cccc(-c2c[nH]c3nccc(-c4[nH]c(CCCO)nc4C(F)(F)F)c23)c1`, the IC50 is 680 nM in series [1] (read-out: IC50), 297 nM in series [2] (read-out: IC50), 1880 nM in series [3] and “Not Active” in [5].
`OCCCc1nc(-c2ccc(F)cc2)c(-c2ccnc3[nH]c(-c4ccccc4)cc23)[nH]1`: the IC50 is 21.1 nM in series [6]; under 0.5 nM in series [7]; under 0.5 nM in [8]; 6.47 nM in series [9]; 2 nM in series [12].
Consider `C=CC(=O)Nc1cccc(-c2c[nH]c3nccc(Cl)c23)c1`, for which the results for the IC50 in series [1] (read-out: IC50), in [2] (read-out: IC50) and in series [3] were 525 nM, 459 nM and 67.9 nM, respectively.
The matching figures for `Nc1cccc(-c2cc3c(-c4[nH]c(-c5ccccc5)nc4-c4ccc(F)cc4)ccnc3[nH]2)c1`: 24.1 nM, 15.4 nM and 651 nM.
Regarding `Oc1ccc(-c2nc(-c3ccccc3)c(-c3ccnc4[nH]c(-c5ccccc5)cc34)[nH]2)cc1`, the concentration for half-maximal inhibition (IC50) was found to be 13.6 nM in series [1] (read-out: IC50), 11.2 nM in series [2] (read-out: IC50), 658 nM in series [3] and 1 nM in [12].
As for `CCC(=O)Nc1cccc(-c2c[nH]c3nccc(-c4[nH]c(CCCO)nc4-c4ccc(F)cc4)c23)c1`, the IC50 in [1] (read-out: IC50) was determined as 673 nM; in series [2] (read-out: IC50), 279 nM; in [3], 5900 nM.
The matching figures for `CCC(=O)Nc1cccc(-c2cc3c(-c4[nH]c(-c5ccccc5)nc4-c4ccc(F)cc4)ccnc3[nH]2)c1`: 27.2 nM, 18.7 nM and 987 nM.
For `C=CC(=O)Nc1cccc(-c2c[nH]c3nccc(-c4[nH]c(CCCO)nc4C4CC4)c23)c1`, the half-maximal inhibitory concentration (IC50) in [1] (read-out: IC50) was 673 nM; in series [2] (read-out: IC50) it was 258 nM; in series [4], “Not Active”; in series [5] it was “Not Active”.
As for `Oc1cccc(-c2nc(-c3ccc(F)cc3)c(-c3ccnc4[nH]c(-c5ccccc5)cc34)[nH]2)c1`, the IC50 came out at 30.4 nM in [1] (read-out: IC50); 23.6 nM in [2] (read-out: IC50); 706 nM in [3]; 782 nM in [6]; 7 nM in series [12].
For `CCC(=O)Nc1cccc(-c2c[nH]c3nccc(-c4[nH]c(CCCO)nc4C4CC4)c23)c1`, the half-inhibitory concentration (IC50) result in series [1], in series [2], in series [4] and in series [5] was “Not Active” throughout.
With `Oc1ccc(-c2nc(-c3ccnc4[nH]c(-c5ccccc5)cc34)c(-c3ccc(F)cc3)[nH]2)cc1`, the IC50 came to 49.2 nM in series [1] (read-out: IC50), 24.1 nM in series [2] (read-out: IC50) and 916 nM in series [3].
On to `C=CC(=O)Nc1cccc(-c2c[nH]c3nccc(-c4[nH]c(-c5ccccc5)nc4-c4ccc(F)cc4)c23)c1`, for which the 50% inhibitory concentration (IC50) in series [1] (read-out: IC50) was 10.5 nM; in [2] (read-out: IC50), 7.8 nM; in series [3], 112 nM; in series [5], “Not Active”.
In the case of `Oc1ccc(-c2nc(-c3ccco3)c(-c3ccnc4[nH]c(-c5ccccc5)cc34)[nH]2)cc1`, the half-maximal inhibitory concentration (IC50) stood at 1790 nM in [1] (read-out: IC50), 1300 nM in [2] (read-out: IC50), 3310 nM in series [3] and 288 nM in series [12].
Consider `OCCCc1nc(-c2ccc(F)cc2)c(-c2ccnc3[nH]ccc23)[nH]1`, for which the concentration for half-maximal inhibition (IC50) in [1] (read-out: IC50) turned out to be 44 nM; in series [2] (read-out: IC50), 24.4 nM; in [3], 893 nM; in [6] it was 943 nM; in series [12] it was 12 nM. Also, the Ratio IC50 in [13] was over 130.
Take `C=CC(=O)Nc1cccc(-c2cc3c(-c4[nH]c(-c5ccccc5)nc4-c4ccc(F)cc4)ccnc3[nH]2)c1`: the IC50 in series [1] (read-out: IC50) is 43.2 nM; in [2] (read-out: IC50), 32.1 nM; in series [3] it was 908 nM.
For the compound `CCC(=O)Nc1cccc(-c2c[nH]c3nccc(-c4[nH]c(-c5ccccc5)nc4-c4ccc(F)cc4)c23)c1`, the half-inhibitory concentration (IC50) entry in series [1], in [2], in series [4] and in series [5] was “Not Active” in each case.
Regarding `C=CC(=O)NCc1cccc(-c2nc(-c3ccc(F)cc3)c(-c3ccnc4[nH]c(-c5ccccc5)cc34)[nH]2)c1`, the IC50 came to 17.6 nM in series [1] (read-out: IC50), 13 nM in series [2] (read-out: IC50) and 263 nM in [3].
On to `OCCCCc1nc(-c2ccc(F)cc2)c(-c2ccnc3[nH]c(-c4ccccc4)cc23)[nH]1`, for which the IC50 is under 0.3 nM in series [1] (read-out: IC50); under 0.3 nM in [2] (read-out: IC50); 8.39 nM in [3]; 8.4 nM in [6]; 2 nM in series [12]. Further, the solubility entry in series [11] is “Insoluble”.
